Usually ED50 stands for the midpoint of the dose-response relation.

These results are taken from ChEMBL document CHEMBL3244116, “New antiarrhythmic agents. 2. Amide alkyl alpha-amino xylidides” (J Med Chem, 1979).

For series [1], the system named is Mus musculus. Description: Ratio of lidocaine ED50 to compound ED50 for antiarrhythmic activity sc dosed Swiss albino mouse assessed as protection against chloroform-induced ventricular fibrillation. In kind it is functional, Heart. In a few lines:
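Each ED50 against chloroform-induced ventricular fibrillation in subcutaneously dosed mice came from at least three doses. Potency was calculated relative to lidocaine on a molar basis.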

The subject of series [2] is Mus musculus. Kind of series: Antiarrhythmic activity in sc dosed Swiss albino mouse assessed as protection against chloroform-induced ventricular fibrillation. Particulars: Heart. In kind it is functional. Summed up: (§1)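 Mice were given test agents subcutaneously, 100 mg/kg in preliminary runs, and were then challenged with chloroform to induce ventricular fibrillation (a modification of Lawson's method). Protection is expressed as the percent of challenged animals that survived the challenge. In the same animals, ataxia, convulsions, loss of righting reflex and death were scored as the percent of treated animals.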

Series [3] in a line: Toxicity in Swiss albino mouse assessed as death at 100 mg/kg, sc measured up to 20 mins. The arrangement: dose 100 mg/kg, route subcutaneous. In kind it is organism-based. The settings on record: in vivo, read-out: Activity. Summed up: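 Mice given 100 mg/kg subcutaneously in preliminary screening, then later challenged with chloroform to induce ventricular fibrillation. CNS signs were recorded in the same animals. Value is the percent of treated animals that died.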

In series [4] the test system is Mus musculus. Description: Antiarrhythmic activity in Swiss albino mouse assessed as protection against chloroform-induced fibrillation at 100 mg/kg, sc treated 20 mins before chloroform challenge. It is filed as functional, Heart. Particulars: route subcutaneous. In a few lines: as §1
The subject of series [5] is Mus musculus. Description: Toxicity in Swiss albino mouse assessed as ataxia at 100 mg/kg, sc measured up to 20 mins. It is filed as organism-based. The arrangement: dose 100 mg/kg, route subcutaneous. The settings on record: in vivo. Summed up: as §1
Series [6] deals with Mus musculus. Kind of series: Toxicity in Swiss albino mouse assessed as convulsion at 100 mg/kg, sc measured up to 20 mins. Further details: dose 100 mg/kg, route subcutaneous. The settings on record: in vivo. In kind it is organism-based. In a few lines:
as §1

For series [7], the system named is Mus musculus. Description: Toxicity in Swiss albino mouse assessed as loss of righting reflex at 100 mg/kg, sc measured up to 20 mins. It is filed as organism-based. The arrangement: dose 100 mg/kg, route subcutaneous. Particulars: in vivo. In a few lines: as §1
Series [8] concerns Canis familiaris. Description: Toxicity in left anterior descending coronary artery ligated myocardial infarction dog model assessed as dose required to cause convulsion at infusion rate at 0.5 mg/kg/min. It is filed as organism-based, Canis lupus familiaris. Particulars: in vivo. Summed up:
(§2)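 Test agents were infused intravenously into dogs with coronary artery ligation-induced myocardial infarction and ventricular arrhythmias. In some runs, infusion stopped at clearing or at convulsion. In others, it continued until clearing. Ectopic beats, CNS signs (convulsions, opisthotonus, clonic spasms), respiratory arrest and mean arterial blood pressure were recorded, and doses are given in mmol/kg. Values are means±SD of 5–14 experiments or the mean of 8.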

For series [9], the system named is Canis familiaris. Kind of series: Antiarrhythmic activity in left anterior descending coronary artery ligated myocardial infarction dog model assessed as clearing value as reduction in ventricular ectopic beat rate per min at infusion rate 0.5 mg/kg/min, iv treated until arrhythmia cleared. It is filed as functional, Canis lupus familiaris, Heart. In a few lines:
as §2

Series [10] relates to Canis familiaris. Description: Antiarrhythmic activity in left anterior descending coronary artery ligated myocardial infarction dog model assessed as mean arterial blood pressure at infusion rate 0.5 mg/kg/min, iv. In kind it is functional, Canis lupus familiaris. In a few lines:
as §2

The subject of series [11] is Canis familiaris. Kind of series: Antiarrhythmic activity in iv dosed left anterior descending coronary artery ligated myocardial infarction dog model assessed as dose required to reduction in ventricular ectopic beats to <= 5% at infusion rate 0.5 mg/kg/min. It is filed as functional, Canis lupus familiaris, Heart. Summed up: as §2
Series [12] relates to Canis familiaris. Kind of series: Antiarrhythmic activity in left anterior descending coronary artery ligated myocardial infarction dog model assessed as clearing value as reduction in ventricular ectopic beats to <= 5% for 5 mins at infusion rate 0.5 mg/kg/min, iv treated until arrhythmia cleared. In kind it is functional, Canis lupus familiaris, Heart. The arrangement: scale not given: the % may be the effect or the level left. In a few lines:
as §2

Series [13] deals with Canis familiaris. Kind of series: Toxicity in iv dosed left anterior descending coronary artery ligated myocardial infarction dog model assessed as dose required to cause convulsion after infusion off. It is filed as organism-based, Canis lupus familiaris. Particulars: in vivo. In a few lines:
as §2

Series [14] has as its system Canis familiaris. Kind of series: Toxicity in left anterior descending coronary artery ligated myocardial infarction dog model assessed as dose required to cause convulsion at infusion rate at 0.66 mg/kg/min. In kind it is organism-based, Canis lupus familiaris. Particulars: in vivo. Summed up: as §2

Regarding `CCCOc1cc(C)c(N(C)C(=O)CN)c(C)c1.O=C(O)C(=O)O`, the “Ratio ED50” value with Mus musculus [1] is 0.8. In addition, in the series with Mus musculus [2], the ED50 worked out at 340 µmol/kg. Moreover, the mortality at 20 min in [3] was found to be 0%. Besides, the Activity with Mus musculus [4] is 70%; in the series with Mus musculus [5], 20%; in the series with Mus musculus [6], 0%; in the series on Mus musculus [7], 0%.

As for `CCN(CC)CC(=O)Nc1c(C)cccc1C` [LIDOCAINE], the Activity is 0.27 mmol/kg with Canis familiaris [8]; 133 bpm with Canis familiaris [9]; 101 mmHg in the series on Canis familiaris [10]; 100% with Mus musculus [4]; 100% in the series on Mus musculus [5]; 100% in the series with Mus musculus [6]. Also, the Activity in the series with Mus musculus [7] is 100%; in the series with Canis familiaris [11], 0.21 mmol/kg; in the series with Canis familiaris [12], 4%. Further, in the series on Mus musculus [1], the “Ratio ED50” value was found to be 1. The 50% effective dose (ED50) in the series with Mus musculus [2] came out at 260 µmol/kg. Further, the mortality at 20 min in series [3] is 0%.

`Cc1cccc(C)c1NC(=O)C(C)N` (stereo not drawn) [TOCAINIDE]: the Activity in the series with Canis familiaris [8] turned out to be 0.3 mmol/kg; with Canis familiaris [9] it was 148 bpm; in the series on Canis familiaris [10], 108 mmHg; with Mus musculus [4] it was 20%; with Mus musculus [5], 10%; in the series with Mus musculus [6] it was 0%. For the same compound, the Activity was 0% in the series with Mus musculus [7], 0.32 mmol/kg in the series with Canis familiaris [11] and 2% in the series with Canis familiaris [12]. Besides, in the series on Mus musculus [1], the “Ratio ED50” value was 0.2. In addition, the ED50 with Mus musculus [2] was determined as 1300 µmol/kg. Besides, the mortality at 20 min in series [3] was 0%.

For the compound `Cc1cccc(C)c1NC(=O)CN` [GLYCINEXYLIDIDE], the “Ratio ED50” value in the series on Mus musculus [1] stood at 0.3. For the same compound, in the series on Mus musculus [2], the median effective dose (ED50) amounted to 900 µmol/kg. In series [3], the mortality at 20 min was 0%. For the same compound, the Activity is listed as 10% in the series with Mus musculus [4], 0% with Mus musculus [5], 0% in the series on Mus musculus [6] and 0% with Mus musculus [7].

With `CCC(N)C(=O)N(CC)c1c(C)cccc1C.Cl` (stereo not drawn), in series [3], the mortality at 20 min came to 30%. Also, the Activity in the series on Mus musculus [4] worked out at 100%; with Mus musculus [5], 100%; in the series on Mus musculus [6], 100%; in the series with Mus musculus [7], 0%.

Take `CCCOc1cc(C)c(N(CC)C(=O)CN)c(C)c1.O=C(O)C(=O)O`: the “Ratio ED50” value in the series with Mus musculus [1] came to 1.6. Further, the Activity in the series with Canis familiaris [9] came out at 168 bpm; with Canis familiaris [10] it was 90 mmHg; in the series with Canis familiaris [13] it was 0.16 mmol/kg; in the series with Mus musculus [4], 100%; in the series with Canis familiaris [14] it was 0.13 mmol/kg; in the series on Mus musculus [5] it was 0%. Moreover, the Activity in the series on Mus musculus [6] was 0%; with Mus musculus [7], 0%; in the series on Canis familiaris [11], 0.09 mmol/kg; in the series on Canis familiaris [12] it was 1%. The ED50 with Mus musculus [2] is 160 µmol/kg. For the same compound, the mortality at 20 min in series [3] worked out at 0%.

For the compound `CCCCOc1cc(C)c(N(C)C(=O)CN)c(C)c1.O=C(O)C(=O)O`, the “Ratio ED50” value in the series with Mus musculus [1] came out at 1. Besides, the median effective dose (ED50) in the series on Mus musculus [2] worked out at 270 µmol/kg. In [3], the mortality at 20 min came to 0%. Moreover, the Activity is given as 100% in the series on Mus musculus [4], 0% in the series with Mus musculus [5], 0% with Mus musculus [6] and 0% with Mus musculus [7].
